How the values were obtained:
Format in all cases: functional, cell-based
SW480 = test: Cytotoxicity against human SW480 cells after 48 hrs by MTT assay; details: SW480, 48 h
In short: (§1)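 Cells grown in RPMI-1640 or DMEM with 10% FBS, 37 °C, 5% CO2. Adherent cells seeded at 1 × 10^5 cells/mL and left 12 h to attach before dosing; suspension cells seeded just before dosing. Compound at 0.0625, 0.32, 1.6, 8 and 40 µM in triplicate for 48 h, cisplatin positive control. Viability by MTT; IC50 by Reed and Muench method.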

A549 = test: Cytotoxicity against human A549 cells after 48 hrs by MTT assay; details: A549, 48 h; in short: as §1
MCF7 = test: Cytotoxicity against human MCF7 cells after 48 hrs by MTT assay; details: MCF7, 48 h; in short: as §1
HL-60 = test: Cytotoxicity against human HL60 cells after 48 hrs by MTT assay; details: HL-60, 48 h; in short: as §1
SMMC-7721 = test: Cytotoxicity against human SMMC7721 cells after 48 hrs by MTT assay; details: SMMC-7721, 48 h; in short: as §1

SMILES: CC(C)C(=O)c1cc([C@@H]2CC[C@]3(C)C4=CCC5C(C)(C)[C@H](O)CC[C@]5(C)[C@H]4CC[C@@]23C)c[nH]1 (stereo partly drawn) [LAXIRACEMOSIN A]
- IC50 (SW480): 7.2 µM
- IC50 (A549): 5.4 µM
- IC50 (MCF7): 16.8 µM
- IC50 (HL-60): 3.1 µM
- IC50 (SMMC-7721): 9.5 µM

SMILES: CC(C)C(=O)c1cc([C@@H]2CC[C@]3(C)C4=CCC5C(C)(C)C(=O)CC[C@]5(C)[C@H]4CC[C@@]23C)c[nH]1 (stereo partly drawn) [LAXIRACEMOSIN B]
- IC50 (SW480): > 20 µM
- IC50 (A549): 13.4 µM
- IC50 (MCF7): > 20 µM
- IC50 (HL-60): 12.8 µM
- IC50 (SMMC-7721): 19 µM

SMILES: CC(C)(O)C(=O)c1cc([C@@H]2CC[C@]3(C)C4=CCC5C(C)(C)[C@H](O)CC[C@]5(C)[C@H]4CC[C@@]23C)c[nH]1 (stereo partly drawn) [LAXIRACEMOSIN D]
- IC50 (SW480): > 20 µM
- IC50 (A549): > 20 µM
- IC50 (MCF7): > 20 µM
- IC50 (HL-60): 6.8 µM
- IC50 (SMMC-7721): > 20 µM

SMILES: C=C(C)C(=O)c1cc([C@@H]2CC[C@]3(C)C4=CCC5C(C)(C)[C@H](O)CC[C@]5(C)[C@H]4CC[C@@]23C)c[nH]1 (stereo partly drawn) [LAXIRACEMOSIN E]
- IC50 (SW480): 3.7 µM
- IC50 (A549): 3.7 µM
- IC50 (MCF7): 5.1 µM
- IC50 (HL-60): 1.5 µM
- IC50 (SMMC-7721): 2.7 µM

SMILES: CC1(C)C2CC=C3[C@H](CC[C@@]4(C)[C@H](c5c[nH]c(C=O)c5)CC[C@]34C)[C@@]2(C)CC[C@H]1O (stereo partly drawn) [LAXIRACEMOSIN F]
- IC50 (SW480): > 20 µM
- IC50 (A549): > 20 µM
- IC50 (MCF7): > 20 µM
- IC50 (HL-60): 15.7 µM
- IC50 (SMMC-7721): 15.6 µM
